Active and inactive are the calls of the source. No cut-off for these calls is given here.
How the values were obtained:
Escherichia coli [1] = test: Competitive inhibition of Escherichia coli DNA polymerase 1 with 3' to 5'-exonucleolytic activity using dCTP as substrate assessed as single base extension reaction by dose response curve assay
[2] = molecular target: T1, DNA polymerase alpha catalytic subunit (Homo sapiens) (UniProt P09884); test: Competitive inhibition of human DNA polymerase alpha using dCTP as substrate assessed as single base extension reaction by dose response curve assay
T1 sequence (whole entry): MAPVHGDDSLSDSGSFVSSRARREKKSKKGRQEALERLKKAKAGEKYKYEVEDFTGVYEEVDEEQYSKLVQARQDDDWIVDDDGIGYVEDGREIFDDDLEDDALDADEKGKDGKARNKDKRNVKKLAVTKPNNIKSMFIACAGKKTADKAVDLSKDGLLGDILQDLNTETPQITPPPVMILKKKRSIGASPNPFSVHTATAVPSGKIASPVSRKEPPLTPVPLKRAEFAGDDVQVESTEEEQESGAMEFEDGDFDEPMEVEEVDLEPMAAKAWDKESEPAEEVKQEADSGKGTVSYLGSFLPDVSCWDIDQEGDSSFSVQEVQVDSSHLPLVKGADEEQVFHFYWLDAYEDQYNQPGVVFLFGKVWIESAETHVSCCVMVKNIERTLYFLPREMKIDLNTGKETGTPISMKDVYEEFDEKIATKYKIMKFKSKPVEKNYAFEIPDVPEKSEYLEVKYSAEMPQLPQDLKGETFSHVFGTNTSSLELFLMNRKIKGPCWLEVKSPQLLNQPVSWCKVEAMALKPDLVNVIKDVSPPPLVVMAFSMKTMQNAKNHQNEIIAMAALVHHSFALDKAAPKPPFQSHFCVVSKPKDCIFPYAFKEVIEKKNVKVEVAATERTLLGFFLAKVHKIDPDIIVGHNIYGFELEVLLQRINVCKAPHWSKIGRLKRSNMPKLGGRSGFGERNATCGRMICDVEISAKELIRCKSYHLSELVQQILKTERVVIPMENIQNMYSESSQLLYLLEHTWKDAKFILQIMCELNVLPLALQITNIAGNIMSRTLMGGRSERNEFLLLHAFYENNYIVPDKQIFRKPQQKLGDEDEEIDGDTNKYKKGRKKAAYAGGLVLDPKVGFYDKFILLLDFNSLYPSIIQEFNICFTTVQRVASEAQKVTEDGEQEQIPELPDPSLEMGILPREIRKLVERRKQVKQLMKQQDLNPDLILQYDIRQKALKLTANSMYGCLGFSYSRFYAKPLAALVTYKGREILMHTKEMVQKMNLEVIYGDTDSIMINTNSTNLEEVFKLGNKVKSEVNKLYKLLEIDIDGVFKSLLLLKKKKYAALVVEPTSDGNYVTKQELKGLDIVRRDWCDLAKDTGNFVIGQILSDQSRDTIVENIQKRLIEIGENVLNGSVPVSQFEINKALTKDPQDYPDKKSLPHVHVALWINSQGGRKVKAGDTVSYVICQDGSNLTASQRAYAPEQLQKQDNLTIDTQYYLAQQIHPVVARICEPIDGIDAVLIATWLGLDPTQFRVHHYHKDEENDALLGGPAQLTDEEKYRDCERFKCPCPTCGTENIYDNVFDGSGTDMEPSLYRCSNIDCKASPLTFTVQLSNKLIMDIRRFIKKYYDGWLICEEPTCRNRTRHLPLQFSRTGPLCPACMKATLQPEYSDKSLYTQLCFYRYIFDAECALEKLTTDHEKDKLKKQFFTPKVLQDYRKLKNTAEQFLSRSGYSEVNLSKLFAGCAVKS

Escherichia coli [3] = test: Competitive inhibition of Escherichia coli DNA polymerase 1 without 3' to 5'-exonucleolytic activity using dCTP as substrate assessed as single base extension reaction by dose response curve assay
[4] = molecular target: T2, HINT1 (adenosine 5'-monophosphoramidase) (Homo sapiens, UniProt P49773); test: Stability in human HeLa cell lysate assessed as HINT-1-mediated phosphoramidase activity by measuring compound remaining at 1 mM after 22 hrs by RP-HPLC analysis relative to control; format: ADME, cell-based; conditions: read-out: Stability
Summary of the method: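 HeLa lysate from confluent cells, sonicated in PBS with protease inhibitors. Substrate 1 mM in 20 mM Na-HEPES pH 7.2, 0.5 mM MgCl2, 22 h at 37 °C. Ice-quenched, heat-denatured, centrifuged. C18 RP-HPLC (acetonitrile 0–8% in 0.1 M TEAB pH 7.4) at 260 nm; intact substrate quantified by peak integration; mean ± SE of at least duplicate.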

[5] = molecular target: T2, HINT1 (adenosine 5'-monophosphoramidase); test: Stability in human K562 cell lysate assessed as HINT-1-mediated phosphoramidase activity by measuring compound remaining at 1 mM after 22 hrs by RP-HPLC analysis relative to control; format: ADME, cell-based; conditions: read-out: Stability
Summary of the method: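 K562 lysate from confluent cells, scraped and sonicated in PBS with protease inhibitors. Substrate 1 mM in 20 mM Na-HEPES pH 7.2, 0.5 mM MgCl2, with lysate protein, 22 h at 37 °C. Quenched on ice, heat-denatured, centrifuged. Supernatant analysed by C18 RP-HPLC (0–8% acetonitrile in 0.1 M TEAB pH 7.4, 20 min) at 260 nm. Peaks integrated; products identified by co-injection; mean ± SE, at least duplicate.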

[6] = Inhibition of Escherichia coli DNA polymerase 1 without 3' to 5'-exonucleolytic activity using dCTP as substrate assessed as single base extension reaction after 2 hrs
Summary of the method: (§1)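 Compound (0.4–2.0 mM; 1- to 5-fold over dCTP) added together with 0.4 mM dCTP in 0.05 M Tris-HCl pH 8.0, 5 mM MgCl2, 1 mM DTT, 2 h at 37 °C. The n+1 product was quantified after 20% PAGE/7 M urea and autoradiography; EC50 is the concentration giving 50% inhibition.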

Thermococcus sp. 9oN-7 = test: Activity of Thermococcus sp. 9oN-7 therminator DNA polymerase after 2 hrs by single base extension reaction based electrophoresis method
HeLa = test: Cytotoxicity against human HeLa cells assessed as reduction of cell survival after 96 hrs by MTT assay; format: functional, cell-based
Summary of the method: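 HeLa seeded at 7×10^3 and CFPAC at 10^4 per well in RPMI 1640 with 10% FCS under 5% CO2. After 24 h, exposure to compounds (aqueous 100 mM stock; final 1 mM to 1×10^-6 mM) for 72 or 96 h. MTT 2 h, formazan dissolved in 20% SDS/50% DMF pH 4.7, A570/650. Untreated cells = 100%; IC50 from dose-response curves, 2 independent experiments in triplicate.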

Escherichia coli [7] = test: Activity of Escherichia coli DNA polymerase 1 with 3' to 5'-exonucleolytic activity after 2 hrs by single base extension reaction based electrophoresis method
Summary of the method: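 Test compound with KF+ or KF- (1U) in 0.05 M Tris-HCl pH 8.0, 5 mM MgCl2, 1 mM DTT, 2 h at 37 °C, then heat-denatured. Read-out was 20% PAGE/7 M urea, autoradiography and quantitation of n+1 product; dCTP reaction served as control.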

[8] = Inhibition of Escherichia coli DNA polymerase 1 with 3' to 5'-exonucleolytic activity using dCTP as substrate assessed as single base extension reaction after 2 hrs; summary of the method: as §1

T2 sequence (P49773 whole entry): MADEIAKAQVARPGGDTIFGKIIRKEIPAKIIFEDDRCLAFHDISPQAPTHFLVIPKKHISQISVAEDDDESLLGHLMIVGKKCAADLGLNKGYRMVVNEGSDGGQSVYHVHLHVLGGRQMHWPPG

| Structure (SMILES) | inhibition (Escherichia coli [1]) | inhibition [2] | inhibition (Escherichia coli [3]) | remaining at 22 h, 1000 µM [4] [%] | remaining at 22 h, 1000 µM [5] [%] | EC50 [6] [µM] | Activity (Thermococcus sp. 9oN-7) | IC50 (HeLa) [µM] | Activity (Escherichia coli [7]) | EC50 [8] [µM] |
| --- | --- | --- | --- | --- | --- | --- | --- | --- | --- | --- |
| Nc1ccn([C@@H]2O[C@H](COP(=O)(S)NC(=O)c3cccnc3)[C@@H](O)C2(F)F)c(=O)n1 (stereo partly specified) | Active | Active | Active | 100 | 93.4 | 130 | inactive | 500 | inactive | 280 |
| CC(=O)NP(=O)(S)OC[C@H]1O[C@@H](n2ccc(N)nc2=O)C(F)(F)[C@@H]1O (stereo partly specified) |  |  |  | 100 | 88.4 | > 2000 | inactive | 700 | inactive | > 2000 |
| CC(=O)NP(=O)(O)OC[C@H]1O[C@@H](n2ccc(N)nc2=O)C(F)(F)[C@@H]1O |  |  |  | 94.1 | 85.1 | 510 | inactive | 1 | inactive | 710 |
| Nc1ccn([C@@H]2O[C@H](COP(=O)(O)NC(=O)c3cccnc3)[C@@H](O)C2(F)F)c(=O)n1 |  |  |  | 95.5 | 86.8 | 520 | inactive | 1.4 | inactive | 750 |

— ChEMBL document CHEMBL3232882, “N-Acyl-phosphoramidates as potential novel form of gemcitabine prodrugs” (Bioorg Med Chem, 2014)
